Data published in PubChem BioAssay AID623895 (Broad Institute, 2012).
Activity calls are given as the source filed them.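 The calls were made as follows: active = compounds with an ATP-loss curve whose half-maximal dose stays within twice the top dose, in every run; inconclusive = mixed run calls, weak flat effects or poor fits; inactive = the rest, including opposite-direction effects.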

Assays:
[1] = system: ldlA[mSR-BI] CHO cells viability, ATP luminescence, 24 h; experiment: viability loss of SR-BI expressing CHO cells – cell-based, 24 h, ATP luminescence, dry powder, set 6, cytotoxicity control for SR-BI HDL uptake inhibitor project, dose response (AID 623895)
Summary of the method: (§1)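 Timing: 24 h at 37 °C, read after 10 min; material: ldlA[mSR-BI] cells; input: 4,000 cells per well; technique: ATP luminescence (Cell Titer Glo); dosing: 8 compound concentrations; buffer or medium: Ham's F12 growth medium with 10% FCS; read-out basis: viability IC50 from dose-response fit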

[2] = as above; conditions: ldlA[mSR-BI] CHO cells viability, ATP luminescence, 24 h; at 35 µM (top of the series)
Summary of the method: as §1

Compound	AC50 [1]	activity change, negative = cytotoxicity [2]
C[C@@H]1CN([C@H](C)CN(C)C)C(=O)c2cc(NC(=O)Cc3cn(C)c4ccccc34)ccc2O[C@H]1CN(C)S(=O)(=O)c1ccc(Cl)cc1	15.3 µM	
COc1c(NC(=O)C(=O)c2ccc(OCCN3CCOCC3)c3ccccc23)cc(C(C)(C)C)cc1NS(C)(=O)=O	34.3 µM	
CCCCCCC1CCC/C1=N\NC(N)=S (stereo not given)	3.81 µM	
COCC(=O)N1CCc2cc(-c3csc(NC(=O)c4cc(OC)cc(OC)c4)n3)ccc21		3.3% (inactive)
C[C@@H]1CN([C@H](C)CO)C(=O)c2cc(NC(=O)Cc3cn(C)c4ccccc34)ccc2O[C@H]1CN(C)S(=O)(=O)c1ccc(F)cc1		-29.1% (inactive)
C[C@@H]1CN([C@H](C)CO)C(=O)c2cc(NC(=O)CCCN(C)C)ccc2O[C@H]1CN(C)S(=O)(=O)c1ccc(Cl)cc1		15.7% (inactive)
C[C@@H]1CN([C@H](C)CO)C(=O)c2cc(NC(=O)Cc3cn(C)c4ccccc34)ccc2O[C@H]1CN(C)Cc1ccc(C(=O)Nc2ccccc2N)cc1		-12.9% (inactive)
C[C@@H]1CN([C@H](C)CO)C(=O)c2cc(NC(=O)C3CC3)ccc2O[C@H]1CN(C)S(=O)(=O)c1ccc(Cl)cc1		-13% (inactive)
C[C@@H]1CN([C@H](C)CO)C(=O)c2cc(NC(=O)Cc3cn(C)c4ccccc34)ccc2O[C@H]1CN(C)C(=O)Nc1ccc(C(F)(F)F)cc1		-31.9% (inactive)
C[C@@H]1CN([C@H](C)CO)C(=O)c2cc(NC(=O)CCC(F)(F)F)ccc2O[C@H]1CN(C)S(=O)(=O)c1ccc(Cl)cc1		-19.4% (inactive)
